Results taken from ChEMBL document CHEMBL3526116, “Toxicological evaluation of acyl glucuronides of nonsteroidal anti-inflammatory drugs using human embryonic kidney 293 cells stably expressing human UDP-glucuronosyltransferase and human hepatocytes” (Drug Metab Dispos, 2011).

How the values were obtained:
HEK293 [1] = test: Cytotoxicity against HEK293 cells expressing UGT1A4 assessed as decrease in cell viability at 1 mM by MTT assay; assay type: ADME, cell-based; details: human, hek293, 1000 µM; TDE = time-dependent effect
HEK293 [2] = test: Cytotoxicity against mock transfected HEK293 cells assessed as decrease in cell viability by measuring intracellular ATP content at 1 mM by CellTiter-Glo luminescent assay; assay type: cell-based; details: human, hek293, 1000 µM; TDE = time-dependent effect
Procedure, shortened: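 Mock-transfected HEK293 cells seeded at 2 x 10^4 cells/well in DMEM with 0.5% FBS, drug added at once and incubated 6, 12 or 24 h. Viability read either by WST-8 (CCK-8) formazan absorbance at 450 nm or by intracellular ATP luminescence (CellTiter-Glo), as percent of control cells; mean ± SD of triplicates. Final DMSO ≤0.1%.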

HEK293 [3] = test: Cytotoxicity against HEK293 cells expressing UGT assessed as LDH leakage at 1 mM after 6 to 24 hrs by spectrophotometric analysis relative to total cell LDH level; assay type: ADME, cell-based; details: human, hek293, 1000 µM
Procedure, shortened: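 Stable UGT-expressing or mock HEK293 lines in DMEM with 0.5% FBS, 2 x 10^4 cells/well, drug for 6, 12 or 24 h. LDH released into medium read at 490 nm (690 nm reference); percentage calculated against maximum release from control cells lysed with 1% Triton X-100.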

HEK293 [4] = test: Cytotoxicity against HEK293 cells expressing UGT1A3 assessed as decrease in cell viability by measuring intracellular ATP content at 1 mM by CellTiter-Glo luminescent assay; assay type: ADME, cell-based; details: human, hek293, 1000 µM; TDE = time-dependent effect
Procedure, shortened: (§1)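 UGT1A3 or UGT1A4 stable HEK293 cells, 2 x 10^4 cells/well in 0.1 mL DMEM with 0.5% FBS, drug for 6, 12 or 24 h. Viability from intracellular ATP via CellTiter-Glo luminescence, expressed as percent of control cells. Mean ± SD of triplicates.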

HEK293 [5] = test: Genotoxicity in HEK293 cells expressing UGT1A3 assessed as DNA strand breaks at 1 mM after 24 hrs by comet assay; assay type: toxicity, cell-based; details: human, hek293, 24 h, 1000 µM
Procedure, shortened: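 Alkaline comet assay: HEK/UGT1A3 cells seeded 24 h before, treated 24 h in DMEM with 0.5% FBS (vehicle 0.1% DMSO; MMS 0.1 mM positive control). Cells embedded in LMP agarose, lysed 1 h at 4°C at pH 10, unwound 30 min in NaOH/EDTA, electrophoresed 300 mA 20 min, ethidium-stained; tail moment scored on 150-180 comets over >3 experiments, median (IQR).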

HEK293 [6] = test: Cytotoxicity against HEK293 cells expressing UGT1A3 assessed as decrease in cell viability at 1 mM by MTT assay; assay type: ADME, cell-based; details: human, hek293, 1000 µM; TDE = time-dependent effect
[7] = molecular target: T1, UDP-glucuronosyltransferase 1A3 (Homo sapiens, UniProt P35503); test: Activity of human UGT1A3 expressed in HEK293 cells assessed as enzyme-mediated ketoprofen acyl-beta-D-glucuronide formation at 1 mM measured at 24 hrs by LC-MS/MS analysis; assay type: ADME, cell-based; details: hek293, 24 h, 1000 µM
T1 sequence (P35503 whole entry): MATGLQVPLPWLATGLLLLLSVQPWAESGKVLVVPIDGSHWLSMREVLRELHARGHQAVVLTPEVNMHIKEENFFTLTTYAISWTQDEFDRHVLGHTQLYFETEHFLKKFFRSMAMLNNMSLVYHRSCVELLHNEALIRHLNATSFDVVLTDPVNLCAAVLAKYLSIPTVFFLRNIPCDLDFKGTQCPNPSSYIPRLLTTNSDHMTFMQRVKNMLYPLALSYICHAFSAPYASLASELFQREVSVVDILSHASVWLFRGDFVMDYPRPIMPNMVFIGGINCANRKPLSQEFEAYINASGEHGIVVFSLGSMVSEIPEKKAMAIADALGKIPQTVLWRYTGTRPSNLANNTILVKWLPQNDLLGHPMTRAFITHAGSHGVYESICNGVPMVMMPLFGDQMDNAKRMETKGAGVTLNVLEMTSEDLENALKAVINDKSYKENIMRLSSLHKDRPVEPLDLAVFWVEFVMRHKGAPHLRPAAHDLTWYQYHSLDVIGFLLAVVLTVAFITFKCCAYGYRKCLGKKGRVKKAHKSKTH
Procedure, shortened: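 HEK293 stably expressing human UGT1A3 (G418-selected), 2 x 10^5 cells/well in 1 mL DMEM with 0.5% FBS, exposed immediately to drug for 6, 12 or 24 h; DMSO ≤0.1% final. Cells and medium separated by centrifugation, cell fraction resuspended in PBS; aliquots mixed 1:1 with methanol/acetic acid (100:1), spun, supernatant analysed by LC-MS/MS. Triplicate determinations, mean ± SD.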

HEK293 [8] = test: Cytotoxicity against mock transfected HEK293 cells assessed as decrease in cell viability at 1 mM by MTT assay; assay type: cell-based; details: human, hek293, 1000 µM; TDE = time-dependent effect
HEK293 [9] = test: Cytotoxicity against HEK293 cells expressing UGT1A4 assessed as decrease in cell viability by measuring intracellular ATP content at 1 mM by CellTiter-Glo luminescent assay; assay type: ADME, cell-based; details: human, hek293, 1000 µM; TDE = time-dependent effect; procedure, shortened: as §1
HEK293 [10] = test: Cytotoxicity against HEK293 cells expressing UGT assessed as decrease in cell viability at 1 mM measured up to 72 hrs by MTT assay; assay type: ADME, cell-based; details: human, hek293, 72 h, 1000 µM
Procedure, shortened: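 Mock and UGT1A3/UGT1A4 stable HEK293 cells given drug for up to 72 h; viability measured by WST-8-based MTT assay.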

[11] = molecular target: T2, UDP-glucuronosyltransferase 1A4 (Homo sapiens, UniProt P22310); test: Activity of human UGT1A4 expressed in HEK293 cells assessed as enzyme-mediated ketoprofen acyl-beta-D-glucuronide formation at 1 mM measured at 24 hrs by LC-MS/MS analysis; assay type: ADME, cell-based; details: hek293, 24 h, 1000 µM
T2 sequence (P22310 whole entry): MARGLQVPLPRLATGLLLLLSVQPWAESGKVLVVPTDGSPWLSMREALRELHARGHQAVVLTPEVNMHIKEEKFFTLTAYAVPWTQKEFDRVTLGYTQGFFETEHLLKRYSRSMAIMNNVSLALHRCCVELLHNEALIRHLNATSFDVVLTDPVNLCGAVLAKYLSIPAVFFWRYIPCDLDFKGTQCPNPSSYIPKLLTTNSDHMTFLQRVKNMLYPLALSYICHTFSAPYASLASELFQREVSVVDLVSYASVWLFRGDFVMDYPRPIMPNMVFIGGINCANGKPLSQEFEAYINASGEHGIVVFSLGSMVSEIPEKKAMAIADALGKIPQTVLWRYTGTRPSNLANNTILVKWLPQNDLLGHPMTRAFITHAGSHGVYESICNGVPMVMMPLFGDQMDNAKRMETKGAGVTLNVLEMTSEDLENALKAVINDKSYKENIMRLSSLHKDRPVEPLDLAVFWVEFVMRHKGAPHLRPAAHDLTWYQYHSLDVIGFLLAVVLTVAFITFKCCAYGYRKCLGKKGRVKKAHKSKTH
Procedure, shortened: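 HEK293 stably expressing human UGT1A4, 2 x 10^5 cells/well in DMEM with 0.5% FBS, drug exposure 6–24 h, DMSO ≤0.1% final. Acyl glucuronide in cell fraction and medium measured by LC-MS/MS after methanol/acetic acid (100:1) precipitation and centrifugation. Triplicate determinations.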

Structure (SMILES): CC(C(=O)O)c1cccc(C(=O)c2ccccc2)c1 (stereo unspecified) [KETOPROFEN]
- Activity (HEK293 [1]): tde
- Activity (HEK293 [2]): tde
- Activity (HEK293 [3]): < 5.4%
- Activity (HEK293 [4]): tde
- Activity (HEK293 [5]): Non-toxic
- Activity (HEK293 [6]): tde
- Drug metabolism [7]: metabolite_detected
- Activity (HEK293 [8]): tde
- Activity (HEK293 [9]): tde
- Activity (HEK293 [10]): Non-toxic
- Drug metabolism [11]: metabolite_not_detected
